ChEMBL document CHEMBL1154855 (Eur J Med Chem, 2010)

What was measured:
[1] = Cytotoxicity against VSV infected human HeLa cells by trypan blue exclusion method; format: cell-based; conditions: HeLa cells infected with VSV
Procedure, shortened: (§1)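 Uninfected confluent cultures were run in parallel with the infected cultures. Medium was replaced by 1 ml maintenance medium with serial compound concentrations; cell controls received no compound. Cultures were incubated at 37 °C. After 2 and 7 days, compound was withdrawn and viability was determined by trypan blue exclusion.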

[2] = Cytotoxicity against Human coxsackievirus B4 infected human HeLa cells by trypan blue exclusion method; format: cell-based; conditions: HeLa cells infected with human coxsackievirus B4; procedure, shortened: as §1
[3] = Cytotoxicity against Respiratory syncytial virus infected human HeLa cells by trypan blue exclusion method; format: cell-based; conditions: HeLa cells infected with respiratory syncytial virus; procedure, shortened: as §1
[4] = Cytotoxicity against Herpes simplex virus 1 KOS infected HEL cells by trypan blue exclusion method; format: cell-based; conditions: human, HEL cells infected with herpes simplex virus 1 KOS; procedure, shortened: as §1
[5] = Cytotoxicity against Herpes simplex virus 2 G infected HEL cells by trypan blue exclusion method; format: cell-based; conditions: human, HEL cells infected with herpes simplex virus 2 G; procedure, shortened: as §1
[6] = Cytotoxicity against Vaccinia virus infected HEL cells by trypan blue exclusion method; format: cell-based; conditions: human, HEL cells infected with vaccinia virus; procedure, shortened: as §1
[7] = Cytotoxicity against VSV infected HEL cells by trypan blue exclusion method; format: cell-based; conditions: human, HEL cells infected with VSV; procedure, shortened: as §1
[8] = Cytotoxicity against PIV 3 infected african green monkey Vero cells by trypan blue exclusion method; format: cell-based; conditions: chlorocebus sabaeus, Vero cells infected with PIV 3; procedure, shortened: as §1
[9] = Cytotoxicity against Reovirus 1 infected african green monkey Vero cells by trypan blue exclusion method; format: cell-based; conditions: chlorocebus sabaeus, Vero cells infected with reovirus 1; procedure, shortened: as §1
[10] = Cytotoxicity against Sindbis virus infected african green monkey Vero cells by trypan blue exclusion method; format: cell-based; conditions: chlorocebus sabaeus, Vero cells infected with Sindbis virus; procedure, shortened: as §1
[11] = Cytotoxicity against Human coxsackievirus B4 infected african green monkey Vero cells by trypan blue exclusion method; format: cell-based; conditions: chlorocebus sabaeus, Vero cells infected with human coxsackievirus B4; procedure, shortened: as §1
[12] = Cytotoxicity against Punta Toro virus infected african green monkey Vero cells by trypan blue exclusion method; format: cell-based; conditions: chlorocebus sabaeus, Vero cells infected with Punta Toro virus; procedure, shortened: as §1
Coxsackievirus B4 [13] = experiment: Antiviral activity against Human coxsackievirus B4 infected in human HeLa cells assessed as protection from virus-induced cytopathogenicity after 2 days by MTT assay; format: functional, organism-based; conditions: Enterovirus B, 48 h
[14] = system: Respiratory syncytial virus; experiment: Antiviral activity against Respiratory syncytial virus infected in human HeLa cells assessed as protection from virus-induced cytopathogenicity after 4 days by MTT assay; format: functional, organism-based; conditions: 96 h
Human alphaherpesvirus 1 [15] = experiment: Antiviral activity against Herpes simplex virus 1 KOS infected in HEL cells assessed as protection from virus-induced cytopathogenicity after 2 to 3 days by MTT assay; format: functional, organism-based; conditions: Human alphaherpesvirus 1, KOS
Human alphaherpesvirus 2 = experiment: Antiviral activity against Herpes simplex virus 2 G infected in HEL cells assessed as protection from virus-induced cytopathogenicity after 2 to 3 days by MTT assay; format: functional, organism-based; conditions: Human alphaherpesvirus 2, strain G
[16] = system: Vesicular stomatitis virus; experiment: Antiviral activity against VSV infected in HEL cells assessed as protection from virus-induced cytopathogenicity after 1 to 2 days by MTT assay; format: functional, organism-based
Human alphaherpesvirus 1 [17] = experiment: Antiviral activity against acyclovir-sensitive Herpes simplex virus 1 KOS infected in HEL cells assessed as protection from virus-induced cytopathogenicity after 2 to 3 days by MTT assay; format: functional, organism-based; conditions: Human alphaherpesvirus 1, KOS
Human respirovirus 3 = experiment: Antiviral activity against PIV 3 infected in african green monkey Vero cells assessed as protection from virus-induced cytopathogenicity after 6 to 7 days by MTT assay; format: functional, organism-based; conditions: Human respirovirus 3, Vero
Sindbis virus = experiment: Antiviral activity against Sindbis virus infected in african green monkey Vero cells assessed as protection from virus-induced cytopathogenicity after 2 to 3 days by MTT assay; format: functional, organism-based
Coxsackievirus B4 [18] = experiment: Antiviral activity against Human coxsackievirus B4 infected in african green monkey Vero cells assessed as protection from virus-induced cytopathogenicity after 2 days by MTT assay; format: functional, organism-based; conditions: Enterovirus B, 48 h
Influenza A virus = experiment: Antiviral activity against Influenza A virus H1N1 infected in MDCK cells assessed as protection from virus-induced cytopathogenicity after 6 to 7 days by MTT assay; format: functional, organism-based

## NC(=O)c1ncn([C@@H]2O[C@H](CO)[C@@H](O)[C@H]2O)n1 [RIBAVIRIN]
[1]
  CC50: > 250 µM
[2]
  CC50: > 250 µM
[3]
  CC50: > 250 µM
[4]
  CC50: > 250 µM
[5]
  CC50: > 250 µM
[6]
  CC50: > 250 µM
[7]
  CC50: > 250 µM
[8]
  CC50: > 250 µM
[9]
  CC50: > 250 µM
[10]
  CC50: > 250 µM
[11]
  CC50: > 250 µM
[12]
  CC50: > 250 µM
Coxsackievirus B4 [13]
  EC50: 30 µM
[14]
  EC50: 30 µM
Human alphaherpesvirus 1 [15]
  EC50: 10 µM
Human alphaherpesvirus 2
  EC50: 50 µM
[16]
  EC50: > 250 µM
Human alphaherpesvirus 1 [17]
  EC50: 125 µM
Human respirovirus 3
  EC50: 95 µM
Sindbis virus
  EC50: 111 µM
Coxsackievirus B4 [18]
  EC50: > 250 µM
Influenza A virus
  EC50: 7 µM
